# Assay results gathered from unrelated publications.
# Cell line: MDA-MB-231
# Observed: cell growth or viability
Structure (SMILES),method,time,IC50
Cc1coc2c1c(=O)oc1c3ccccc3ccc21,SRB,72 h,10.3 µg/mL
CO[C@]1([C@@H]2CSC(=O)N2C(=O)c2ccccc2)C[C@H]2C[C@@H](CC[C@H](C)/C=C\C=C\CC/C(C)=C\C(=O)O2)O1,MTT,72 h,4.48 µM
COc1ccc2c(c1)[nH]c1c(C)nccc12,MTT,72 h,16.7 µM
CCCc1cc(=O)n2nc(NCc3c(F)cc(Cl)cc3F)c(C#N)c2[nH]1,ATP luminescence,72 h,> 50 µM
Nc1cc(I)c(I)cc1N,,72 h,65 µM
COC1(C2CSC(=O)N2)CC2CC(CCC(C)C=CC=CCCC(C)=CC(=O)O2)O1 (stereo not shown),MTT,72 h,23.4 µM
O=C1[O][Pt]2([NH][C@@H]3CCCC[C@H]3[NH]2)[O]C1=O,MTT,96 h,2.6 µM
CO[C@]1([C@@H]2CSC(=O)N2C)C[C@H]2C[C@@H](CC[C@H](C)/C=C\C=C\CC/C(C)=C\C(=O)O2)O1,MTT,72 h,19.9 µM
COc1c(O)cc2oc3cc(O)c(CC=C(C)C)c(O)c3c(=O)c2c1CC=C(C)C,,48 h,20.7 µM
N[C@@H](Cc1ccc(N(CCCl)CCCl)cc1)C(=O)O,CCK-8,48 h,> 50 µM
C/C1=C/C(=O)O[C@@H]2C[C@@H](CC[C@H](C)/C=C\C=C\CC1)O[C@@](OC(=O)c1ccccc1)([C@@H]1CSC(=O)N1)C2,MTT,72 h,5.05 µM
N.N.[Cl][Pt][Cl],,48 h,27.5 µM
O=C(O)CCCc1ccc(N(CCCl)CCCl)cc1,CCK-8,48 h,> 50 µM
